Reference: article PMC3663483 (Nature, 2012)

Tests used:
GFP-labelled PC3 cells = test: Real-time imaging of cell migration; assay type: cell-based, human; conditions: starting at 6 h of treatment
Method in brief: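 GFP-labelled PC3 cells were plated on poly-D-lysine-coated chamber slides and left to adhere for 24 h. Wells were then scratch-wounded. Wide-field fluorescence time-lapse was run under CO2 and temperature control, with DIC and GFP frames every 2 min. Cell centroids were tracked manually to give xy paths, velocity and distance. Analysis covered hours 3–4 and 6–7 of treatment, with 34 cells per condition and ANOVA.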

[1] = tested on: 4EBP1 and p70S6K1/2 phosphorylation; test: Preclinical trial in Pten L/L mice: mTOR effector phosphorylation; assay type: in vivo, mouse; conditions: INK128 1 mg/kg or RAD001 10 mg/kg daily gavage
Method in brief: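 Nine- and twelve-month-old PtenL/L mice were dosed daily by oral gavage, with vehicle 5% […], 15% NMP, 80% water. Whole prostates were removed, microdissected, frozen in liquid nitrogen and pulverised. Protein lysates were immunoblotted with antibodies to phospho-4EBP1 T37/46, 4EBP1, phospho-p70S6K T389, phospho-rpS6 S240/244 and rpS6.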

[2] = tested on: Pten^L/L prostate cancer mouse model; assay type: in vivo; conditions: Pten L/L mice; for apoptosis in prostate / cell proliferation in prostate: INK128 1 mg/kg or RAD001 10 mg/kg daily gavage
Method in brief: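 PtenL/L mice aged nine or twelve months were given daily oral gavage; vehicle was 5% polyvinylpropyline, 15% NMP, 80% water. Body weight was taken every 3 days for toxicity. In the 28-day study, prostates were MRI-imaged at 14 T on days 0 and 28. Prostates and lymph nodes were formalin-fixed and cut as 5 μm paraffin sections. Nodes were stained for CK8 and androgen receptor, and metastasis areas were measured.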

[3] = tested on: multiple cancer cell lines; test: Apoptosis analysis; assay type: cell-based, human
Method in brief: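 LNCaP and A498 cells, after treatment, were labelled with Annexin V-FITC and propidium iodide per kit instructions. Annexin/PI staining was acquired by flow cytometry to score apoptotic cells.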

[4] = tested on: mTOR effectors 4EBP1, p70S6K1/2 and AKT; test: Western blot of downstream mTOR effectors in PC3 cells; assay type: cell-based, human; conditions: PP242 2.5 μM, rapamycin 50 nM, 3-h treatment
[5] = tested on: PC3 human prostate cancer cells; test: Ribosome profiling of PC3 cells; assay type: cell-based; conditions: 3 h, rapamycin 50 nM
[6] = tested on: Jurkat lymphoid cell line; conditions: cited from earlier work

SMILES	cancer cell migration (GFP-labelled PC3 cells)	4EBP1 and p70S6K1/2 phosphorylation [1]	decrease in prostatic intraepithelial neoplasia (PIN) lesions ([2]; INK128 1 mg/kg daily gavage)	prostate cancer volume ([2]; INK128 1 mg/kg daily gavage, MRI day 0 and day 28)	apoptosis in prostate [2]	cell proliferation in prostate [2]	programmed cell death [3]	regression of PIN lesions ([2]; RAD001 10 mg/kg daily gavage)	activity of downstream mTOR effectors 4EBP1, p70S6K1/2 and AKT [4]	effect on gene expression by ribosome profiling [5]	sensitivity to rapamycin treatment [6]
CC(C)n1nc(-c2ccc3oc(N)nc3c2)c2c(N)ncnc21 [INK128]	inhibits cancer cell migration	completely restored to wild-type levels	50%	marked reduction	tenfold increase	decreased proliferation	induced programmed cell death	–	–	–	–
CO[C@H]1C[C@@H]2CC[C@@H](C)[C@@](O)(O2)C(=O)C(=O)N2CCCC[C@H]2C(=O)O[C@H]([C@H](C)C[C@@H]2CC[C@@H](OCCO)[C@H](OC)C2)CC(=O)[C@H](C)/C=C(\C)[C@@H](O)[C@@H](OC)C(=O)[C@H](C)C[C@H](C)/C=C/C=C/C=C/1C [RAD001]	–	only decreased p70S6K1/2 phosphorylation levels	–	–	no significant effect	limited decrease	–	only partial regression	–	–	–
CO[C@H]1C[C@@H]2CC[C@@H](C)[C@@](O)(O2)C(=O)C(=O)N2CCCC[C@H]2C(=O)O[C@H]([C@H](C)C[C@@H]2CC[C@@H](O)[C@H](OC)C2)CC(=O)[C@H](C)/C=C(\C)[C@@H](O)[C@@H](OC)C(=O)[C@H](C)C[C@H](C)/C=C/C=C/C=C/1C [rapamycin]	–	–	–	–	–	–	–	–	only blocks p70S6K1/2 activity	did not markedly affect gene expression	particularly sensitive
